Here are results for 25 compounds from ChEMBL document CHEMBL1154448, “Thiazolyl/oxazolyl formazanyl indoles as potent anti-inflammatory agents” (Eur J Med Chem, 2008).

Data set [1] is described as follows: Acute toxicity in ip dosed albino mouse assessed as mortality after 24 hrs. The data set is classed as organism-based. As to conditions: in vivo, read-out: ALD50. Put shortly:
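Albino mice of either sex (20-28 g), separate groups given graded intraperitoneal doses; percent mortality recorded 24 h after dosing; approximate 50% lethal dose (ALD50) calculated by the method of Smith.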

Data set [2] deals with Rattus norvegicus. As to the kind of experiment: Antiinflammatory activity in Albino rat assessed as inhibition of carrageenan-induced paw edema at 50 mg/kg, po administered 1 hr before carrageenan challenge by micro-pipette method relative to control. The data set is classed as functional. Details: scale not given: the % may be the effect or the level left. In a few lines: (§1)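 Rats of either sex, 75-125 g, in groups of 6 (one control group). Compounds were suspended in gum acacia and given orally 1 h before carrageenin. Foot volume was measured by micro-pipette before and at 1 and 3 h after carrageenin. % activity was calculated from the mean oedema volumes of treated (Vt) and control (Vc) groups.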
(In the carrageenan paw model, swelling and tenderness develop within hours.)

Data set [3] deals with Mus musculus. As to the kind of experiment: Analgesic activity in mouse assessed as protection against phenylquinone-induced writhes at 50 mg/kg, po administered 1 hr before phenylquinone challenge relative to control. It is filed as functional. In a few lines: (§2)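 Mice in groups of 5 were dosed orally and, 1 h later, injected i.p. with 0.25 mL of 0.02% phenylquinone in 5% ethanol. Writhes per mouse were counted for 5 min, between 5 and 10 min after the irritant. % protection = (1 − mean writhes in test group / mean writhes in control group) × 100.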

In data set [4] the test system is Mus musculus. As to the kind of experiment: Analgesic activity in mouse assessed as protection against phenylquinone-induced writhes at 100 mg/kg, po administered 1 hr before phenylquinone challenge relative to control. The data set is classed as functional. Put shortly:
as §2

The nature of data set [5]: Toxicity in ip dosed Albino rat assessed as ulcerogenic activity after 8 hrs. The data set is classed as organism-based. To be noted: in vivo, read-out: UD50. Put shortly: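 Adult albino rats of either sex, in groups of 10, non-pregnant, fasted 24 h with water allowed. Drugs were given i.p. and animals killed 8 h later. Stomach, duodenum and jejunum were examined with a hand lens for epithelial shedding, red spots or bleeding, and erosion or ulceration. Any one sign was scored as ulcerogenic. Result reported as UD50.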

In data set [6] the test system is Rattus norvegicus. As to the kind of experiment: Antiinflammatory activity in Albino rat assessed as inhibition of carrageenan-induced paw edema at 25 mg/kg, po administered 1 hr before carrageenan challenge by micro-pipette method relative to control. The data set is classed as functional. Details: scale not given: the % may be the effect or the level left. Put shortly:
as §1

Data set [7] concerns Mus musculus. The data set is described as follows: Analgesic activity in mouse assessed as protection against phenylquinone-induced writhes at 25 mg/kg, po administered 1 hr before phenylquinone challenge relative to control. The data set is classed as functional. In a few lines: as §2
Data set [8] deals with Rattus norvegicus. The data set is described as follows: Antiinflammatory activity in Albino rat assessed as inhibition of carrageenan-induced paw edema at 100 mg/kg, po administered 1 hr before carrageenan challenge by micro-pipette method relative to control. The data set is classed as functional. Details: scale not given: the % may be the effect or the level left. In a few lines:
as §1

The structures appear in SMILES notation.

As to `COc1ccc(/N=N/C(=N\c2nc(-c3c(-c4ccc(Cl)cc4)[nH]c4ccccc34)cs2)c2c(C)[nH]c3ccccc23)cc1`, the LD50 at 24 h in data set [1] was > 800 mg/kg. For the same compound, the Activity is listed as 15.4% with Rattus norvegicus [2] and 13.7% in the data set with Mus musculus [3].
Take `Clc1ccc(-c2[nH]c3ccccc3c2-c2coc(/N=C/c3c(-c4ccccc4)[nH]c4ccccc34)n2)cc1`: the LD50 at 24 h in data set [1] is > 800 mg/kg. For the same compound, the Activity with Rattus norvegicus [2] was 25.3%; in the data set with Mus musculus [3], 23.7%.
The like results for `Cc1[nH]c2ccccc2c1C(=N/c1nc(-c2c(-c3ccc(Cl)cc3)[nH]c3ccccc23)co1)/N=N/c1ccc(Cl)cc1` were, in that order, > 800 mg/kg, 22.1% and 21.2%.
The like results for `Clc1ccc(-c2[nH]c3ccccc3c2-c2csc(/N=C/c3c[nH]c4ccccc34)n2)cc1` were, in that order, > 800 mg/kg, 31.8% and 30.6%.
For `CCc1[nH]c2ccccc2c1C(=N/c1nc(-c2c(-c3ccc(Cl)cc3)[nH]c3ccccc23)co1)/N=N/c1ccc(OC)cc1` the same measures were > 800 mg/kg, 25.2% and 23.9%.
For `Clc1ccc(-c2[nH]c3ccccc3c2-c2csc(/N=C/c3c(-c4ccccc4)[nH]c4ccccc34)n2)cc1`, the LD50 at 24 h in data set [1] amounted to 800 mg/kg. For the same compound, the Activity in the data set on Rattus norvegicus [2] is listed as 19.7%.
As to `CCCCC1C(=O)N(c2ccccc2)N(c2ccccc2)C1=O` [PHENYLBUTAZONE], the Activity in the data set with Mus musculus [4] worked out at 62.3%; in the data set with Rattus norvegicus [6], 15.2%; in the data set on Rattus norvegicus [2], 38.8%; in the data set with Mus musculus [3], 37.2%; in the data set on Mus musculus [7], 13.7%; in the data set with Rattus norvegicus [8], 65.4%. In data set [5], the TD50 at 8 h is 66.7 mg/kg.
Take `COc1ccc(/N=N/C(=N\c2nc(-c3c(-c4ccc(Cl)cc4)[nH]c4ccccc34)co2)c2c[nH]c3ccccc23)cc1`: the LD50 at 24 h in data set [1] is > 800 mg/kg. In addition, the Activity was 20.6% with Rattus norvegicus [2] and 19.2% with Mus musculus [3].
`Cc1[nH]c2ccccc2c1/C=N/c1nc(-c2c(-c3ccc(Cl)cc3)[nH]c3ccccc23)cs1`: the Activity is 64.6% in the data set on Mus musculus [4]; 36.4% in the data set on Rattus norvegicus [6]; 53.3% in the data set on Rattus norvegicus [2]; 51.4% in the data set with Mus musculus [3]; 35.1% in the data set with Mus musculus [7]; 68.2% in the data set on Rattus norvegicus [8]. Besides, in data set [1], the LD50 at 24 h was > 1000 mg/kg. The TD50 at 8 h in data set [5] turned out to be 200 mg/kg.
Take `Clc1ccc(/N=N/C(=N\c2nc(-c3c(-c4ccc(Cl)cc4)[nH]c4ccccc34)cs2)c2c(-c3ccccc3)[nH]c3ccccc23)cc1`: the LD50 at 24 h in data set [1] was > 800 mg/kg. Further, the Activity is 23.1% in the data set on Rattus norvegicus [2] and 21.9% in the data set on Mus musculus [3].
For `COc1ccc(/N=N/C(=N\c2nc(-c3c(-c4ccc(Cl)cc4)[nH]c4ccccc34)cs2)c2c[nH]c3ccccc23)cc1` the same measures were > 800 mg/kg, 19.2% and 18.8%.
On to `COc1ccc(/N=N/C(=N\c2nc(-c3c(-c4ccc(Cl)cc4)[nH]c4ccccc34)cs2)c2c(-c3ccccc3)[nH]c3ccccc23)cc1`, for which the LD50 at 24 h in data set [1] was > 800 mg/kg. For the same compound, the Activity in the data set with Rattus norvegicus [2] turned out to be 11.5%; in the data set with Mus musculus [3] it was 10.5%.
For `Cc1[nH]c2ccccc2c1C(=N/c1nc(-c2c(-c3ccc(Cl)cc3)[nH]c3ccccc23)cs1)/N=N/c1ccc(Cl)cc1`, the LD50 at 24 h in data set [1] was > 800 mg/kg. Moreover, the Activity is recorded as 21.2% in the data set with Rattus norvegicus [2] and 19.8% in the data set with Mus musculus [3].
`CCc1[nH]c2ccccc2c1C(=N/c1nc(-c2c(-c3ccc(Cl)cc3)[nH]c3ccccc23)cs1)/N=N/c1ccc(Cl)cc1`: in data set [1], the LD50 at 24 h is > 800 mg/kg. Also, the Activity is given as 17.3% in the data set on Rattus norvegicus [2] and 16.2% in the data set with Mus musculus [3].
For `COc1ccc(/N=N/C(=N\c2nc(-c3c(-c4ccc(Cl)cc4)[nH]c4ccccc34)co2)c2c(C)[nH]c3ccccc23)cc1`, in data set [1], the LD50 at 24 h is > 800 mg/kg. For the same compound, the Activity was 19.1% in the data set on Rattus norvegicus [2] and 17.8% with Mus musculus [3].
With `Clc1ccc(/N=N/C(=N\c2nc(-c3c(-c4ccc(Cl)cc4)[nH]c4ccccc34)cs2)c2c[nH]c3ccccc23)cc1`, in data set [1], the LD50 at 24 h was > 800 mg/kg. The values for the Activity in the data set with Rattus norvegicus [2] and in the data set with Mus musculus [3] were 9.6% and 8.5%, respectively.
For the compound `Clc1ccc(/N=N/C(=N\c2nc(-c3c(-c4ccc(Cl)cc4)[nH]c4ccccc34)co2)c2c[nH]c3ccccc23)cc1`, the LD50 at 24 h in data set [1] was > 800 mg/kg. The Activity was determined as 16.2% in the data set on Rattus norvegicus [2] and 14.7% with Mus musculus [3].
Consider `CCc1[nH]c2ccccc2c1C(=N/c1nc(-c2c(-c3ccc(Cl)cc3)[nH]c3ccccc23)co1)/N=N/c1ccc(Cl)cc1`, for which the LD50 at 24 h in data set [1] is > 800 mg/kg. For the same compound, the Activity is on record as 23.5% in the data set with Rattus norvegicus [2] and 21.5% in the data set with Mus musculus [3].
For `CCc1[nH]c2ccccc2c1/C=N/c1nc(-c2c(-c3ccc(Cl)cc3)[nH]c3ccccc23)cs1`, in data set [1], the LD50 at 24 h was > 800 mg/kg. The Activity in the data set with Rattus norvegicus [2] was 25.8%; in the data set with Mus musculus [3], 23.2%.
Take `Clc1ccc(-c2[nH]c3ccccc3c2-c2coc(/N=C/c3c[nH]c4ccccc34)n2)cc1`: the LD50 at 24 h in data set [1] is > 800 mg/kg. The Activity worked out at 22.7% in the data set on Rattus norvegicus [2] and 20.9% with Mus musculus [3].
Turning to `COc1ccc(/N=N/C(=N\c2nc(-c3c(-c4ccc(Cl)cc4)[nH]c4ccccc34)co2)c2c(-c3ccccc3)[nH]c3ccccc23)cc1`, the LD50 at 24 h in data set [1] was > 800 mg/kg. Further, the Activity in the data set with Rattus norvegicus [2] is 17.6%; in the data set with Mus musculus [3], 15.2%.
Consider `Clc1ccc(/N=N/C(=N\c2nc(-c3c(-c4ccc(Cl)cc4)[nH]c4ccccc34)co2)c2c(-c3ccccc3)[nH]c3ccccc23)cc1`, for which, in data set [1], the LD50 at 24 h was > 800 mg/kg. The figures for the Activity in the data set with Rattus norvegicus [2] and in the data set on Mus musculus [3] were 27.9% and 26.3%, respectively.
As for `CCc1[nH]c2ccccc2c1/C=N/c1nc(-c2c(-c3ccc(Cl)cc3)[nH]c3ccccc23)co1`, the LD50 at 24 h in data set [1] is > 800 mg/kg. Further, the Activity is recorded as 17.3% with Rattus norvegicus [2] and 16.2% with Mus musculus [3].
For the compound `Cc1[nH]c2ccccc2c1/C=N/c1nc(-c2c(-c3ccc(Cl)cc3)[nH]c3ccccc23)co1`, the LD50 at 24 h in data set [1] is > 800 mg/kg. The results for the Activity in the data set on Rattus norvegicus [2] and in the data set with Mus musculus [3] were 21.3% and 19.9%, respectively.
With `CCc1[nH]c2ccccc2c1C(=N/c1nc(-c2c(-c3ccc(Cl)cc3)[nH]c3ccccc23)cs1)/N=N/c1ccc(OC)cc1`, in data set [1], the LD50 at 24 h was > 800 mg/kg. The results for the Activity in the data set on Rattus norvegicus [2] and with Mus musculus [3] were 13.5% and 12.3%, respectively.
